From PubChem
In the library only some 1.6% were active in any assay of this set; here they are far more common.
UHRF1 binding = blocks human UHRF1 binding to methylated DNA. actives 0.75% (n = 370,000). Q96T88. AID 687016. UHRF1 binding to methylated oligo, TR-FRET. inhibition, % at 4.4 µM; in the data active = inhibition above about 21%;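 also: UHRF1 SRA domain binding a hemimethylated CpG hairpin DNA probe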
TDP2 inh = TDP2 (human) inhibition, absorbance primary screen; O95551; inhibition, % at 12.8 µM; actives 0.34% (n = 370,000); recombinant TDP2, T5PNP hydrolysis, p-nitrophenol absorbance 415 nm;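 active = inhibition above the mean of all tested compounds plus 3 SD, set per campaign, cut at about 25% in these data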
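Assay system: Recombinant human TDP2 | Quantity: 120 nM TDP2 per well | Incubation: 2 h at 37 °C | Signal: Epi absorbance | Evaluation: Percent inhibition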
MBD2 inh = blocks human MBD2 binding to methylated DNA | inhibition, % at 4.4 µM | Q9UBB5 | TR-FRET, MBD2 binding to methylated oligonucleotide | actives 0.31% (n = 370,000); in the data active = inhibition above about 13%
Target sequence (Q9UBB5 whole entry, looked up): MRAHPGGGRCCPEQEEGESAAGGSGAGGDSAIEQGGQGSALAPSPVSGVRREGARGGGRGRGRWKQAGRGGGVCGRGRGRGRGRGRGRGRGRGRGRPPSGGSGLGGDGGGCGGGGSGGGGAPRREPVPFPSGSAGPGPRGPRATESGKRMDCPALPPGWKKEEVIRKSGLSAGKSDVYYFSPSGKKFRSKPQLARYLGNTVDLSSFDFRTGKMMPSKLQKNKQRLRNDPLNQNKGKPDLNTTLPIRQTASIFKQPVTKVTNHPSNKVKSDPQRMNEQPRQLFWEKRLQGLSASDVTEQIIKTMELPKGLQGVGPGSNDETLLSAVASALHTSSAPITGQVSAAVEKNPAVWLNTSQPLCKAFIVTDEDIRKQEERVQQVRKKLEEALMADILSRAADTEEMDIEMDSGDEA
LEDGF integ inh = blocks HIV-1 LEDGF/p75-dependent DNA integration; TR-FRET IN-LEDGF/p75 DNA integration, Eu/Cy5; inhibition, % at 3.7 µM; actives 0.64% (n = 370,000);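 active = inhibition above the screen-wide mean plus 3 SD, cut at about 13% in these data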;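 also: signal is the Cy5 over europium emission ratio at 671 and 618 nm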
UHRF1 ctr MBD2 = UHRF1 methyl-oligo binding inhibition as MBD2 counter-screen | inhibition, % at 4.4 µM | shares compounds with MBD2 inh | AID 720530 | actives 25% (n = 1,000) | UHRF1 binding to methylated oligonucleotide, TR-FRET; in the data active = inhibition above about 21%;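 also: UHRF1 SRA domain binding a labeled hemimethylated CpG hairpin DNA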
MBD2 confirm = confirmation of human MBD2-DBD methylated oligonucleotide binding inhibitors. shares compounds with MBD2 inh. TR-FRET MBD2-DBD binding to methylated oligonucleotide. inhibition, % at 4.4 µM. actives 26% (n = 1,000). AID 720531
IN multimer act = activates HIV-1 integrase multimerization in LEDGF counter-screen; shares compounds with LEDGF integ inh; TR-FRET HIV-1 integrase multimerization, biochemical; activation, % at 7.7 µM; actives 17% (n = 2,000); AID 1053131; in the data active = activation above about 8.9%
TRFRET interf = counter-screen for LEDGF/p75 integration inhibitors: TR-FRET optical interference. TR-FRET optical interference counterscreen, HIV-1 IN multimerization. shares compounds with LEDGF integ inh. 2,000 tested, under 10 active. inhibition, % at 7.7 µM;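 active = inhibition above the mean over all tested compounds plus 3 SD, which no compound reached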
IN-LEDGF confirm = confirmation of HIV-1 LEDGF/p75-dependent integration inhibitors; inhibition, % at 3.7 µM; AID 1053136; shares compounds with LEDGF integ inh; TR-FRET LEDGF/p75-dependent HIV-1 integration, biochemical; actives 36% (n = 2,000)
Each line names hits and unclear results; the compound was inactive in the other large screens (follow-up assays come after a bar, where shown). Rule as the data show it, unless noted: active = inhibition above about 14%; inactive = the rest.

CCNCc1ccccc1OCc1ccccc1	none
O=C(N/N=C/c1ccc(F)cc1)c1cc(-c2ccco2)nc2ccccc12	UHRF1 binding 28, MBD2 inh 19, LEDGF integ inh 15 | UHRF1 ctr MBD2 52 | MBD2 confirm 36 | IN multimer act 24 | TRFRET interf inactive | IN-LEDGF confirm 48
C=C(C)C(=O)Nc1cccc(C2=NOC3(C2)C[C@H](C(N)=O)N(C(=O)/C=C/C)C3)c1 (stereo not given in full)	UHRF1 binding 82, MBD2 inh 46, LEDGF integ inh 26 | UHRF1 ctr MBD2 73 | MBD2 confirm 48 | IN multimer act 19 | TRFRET interf inactive | IN-LEDGF confirm 34
O=C(N/C=C/c1ccco1)OCc1ccccc1	UHRF1 binding 24, MBD2 inh 15, LEDGF integ inh 36 | UHRF1 ctr MBD2 26 | MBD2 confirm 27 | IN multimer act 31 | TRFRET interf inactive | IN-LEDGF confirm 36
Cn1nc(C(=O)Nc2ccc(S(=O)(=O)N3CCOCC3)cc2)c2ccccc2c1=O	none
COc1ccc(NC(=O)CSc2sc3c(O)cc(=O)[nH]c3c2C#N)c(OC)c1	UHRF1 binding 56, MBD2 inh 30, LEDGF integ inh 16 | UHRF1 ctr MBD2 22 | MBD2 confirm inactive | IN multimer act 21 | TRFRET interf inactive | IN-LEDGF confirm 34
O=c1oc2cc(O)c(Cl)cc2c2ccccc12	none
CC(CNCC1CCCO1)COc1cccc2ccccc12 (stereo not given)	none
COc1ccccc1-n1c(SCC(N)=O)nnc1-c1ccc(S(=O)(=O)N2CCCCC2)cc1	none
Cc1csc(NC(=O)CSc2sc3c(O)cc(=O)[nH]c3c2C#N)n1	UHRF1 binding 79, MBD2 inh 52, LEDGF integ inh 38 | UHRF1 ctr MBD2 inactive | MBD2 confirm inactive | IN multimer act 41 | TRFRET interf inactive | IN-LEDGF confirm 20
Cc1cc(C)c(C#N)c(SCC(=O)c2cc(C)n(CCc3ccccc3)c2C)n1	none
CC(=O)OCCCNc1cc(SCc2ccco2)c2nonc2c1[N+](=O)[O-]	UHRF1 binding 59, MBD2 inh 14, LEDGF integ inh 66 | UHRF1 ctr MBD2 inactive | MBD2 confirm inactive | IN multimer act inactive | TRFRET interf inactive | IN-LEDGF confirm 24
S=C(NC1CC1)SCc1ccco1	UHRF1 binding 54, MBD2 inh 24, LEDGF integ inh 35 | UHRF1 ctr MBD2 inactive | MBD2 confirm inactive | IN multimer act inactive | TRFRET interf inactive | IN-LEDGF confirm inactive
O=C(O)/C(=C\c1ccc(C(F)(F)F)cc1)c1ccc(S(=O)(=O)N2CCCC2)s1	none
COc1ccccc1OCC(O)Cn1c(Br)nc2c1c(=O)[nH]c(=O)n2C (stereo not given)	none
O=c1cc2c(=O)oc3cc(O)c(O)oc3c2c(O)c1O	UHRF1 binding 97, MBD2 inh 95, LEDGF integ inh 89 | UHRF1 ctr MBD2 92 | MBD2 confirm 109 | IN multimer act 80 | TRFRET interf inactive | IN-LEDGF confirm 91
CC(=O)c1c(C)[nH]c(C(=O)OCC(=O)Nc2ccccc2Cl)c1C	none
O=C(O)CCCN1C(=O)/C(=C/C=C/c2ccco2)SC1=S	UHRF1 binding 98, MBD2 inh 70, LEDGF integ inh 87 | UHRF1 ctr MBD2 91 | MBD2 confirm 49 | IN multimer act 13 | TRFRET interf inactive | IN-LEDGF confirm 83
Cc1cc(C)c(C(=O)O)c(Cl)n1	none
CCOC(=O)[C@]12CCCC=C1N(Cc1ccc(OC)cc1)C(=O)[C@@H]2CC(=O)NCc1ccc(C)o1	none
COc1ccc(-c2coc3c(C)c4oc(=O)c(CC(=O)O)c(C)c4cc23)cc1	none
COc1ccc(C(c2c(C)n(C)n(-c3ccccc3)c2=O)c2c(C)n(C)n(-c3ccccc3)c2=O)cc1OC	none
COc1ccc(C2C(C(=O)NCCN(C)C)c3cc(OC)c(OC)cc3C(=O)N2C)cc1OC (stereo not given)	none
O=C1S/C(=C\C=C\c2ccco2)C(=O)N1c1ccccc1	UHRF1 binding 25, MBD2 inh 13, LEDGF integ inh 40 | UHRF1 ctr MBD2 inactive | MBD2 confirm inactive | IN multimer act inactive | TRFRET interf inactive | IN-LEDGF confirm 23
Cc1ccc(CNc2ccc(N3CCOCC3)cc2)s1	none
CS(=O)(=O)c1ccc(-c2cccc(NC(=O)COc3ccccc3)c2)nn1	none
CCN(CC)Cc1cc(O)c(CN(CC)CC)cc1O	UHRF1 binding 52, MBD2 inh 17, LEDGF integ inh 64 | UHRF1 ctr MBD2 inactive | MBD2 confirm inactive | IN multimer act inactive | TRFRET interf inactive | IN-LEDGF confirm 57
Cc1c(O)cc2c(c1O)C(=O)CC(c1ccc(O)cc1)O2 (stereo not given)	UHRF1 binding 29, MBD2 inh 15, LEDGF integ inh 22 | UHRF1 ctr MBD2 inactive | MBD2 confirm inactive | IN multimer act 37 | TRFRET interf inactive | IN-LEDGF confirm 39
C=C(C)C(=O)Nc1cccc(C2=NOC3(C2)C[C@@H](C(N)=O)N(C(=O)C(=C)C)C3)c1 (stereo not given in full)	UHRF1 binding 74, MBD2 inh 35, LEDGF integ inh 16 | UHRF1 ctr MBD2 73 | MBD2 confirm 42 | IN multimer act 17 | TRFRET interf inactive | IN-LEDGF confirm 30
Nc1ccc(C(CC(=O)O)n2cccc2)cc1 (stereo not given)	UHRF1 binding 100, MBD2 inh 43, LEDGF integ inh 65 | UHRF1 ctr MBD2 inactive | MBD2 confirm inactive | IN multimer act inactive | TRFRET interf inactive | IN-LEDGF confirm inactive
COc1cc(/C=C/C=C2/CC/C(=C/C=C/c3ccc(O)c(OC)c3)C2=O)ccc1O	UHRF1 binding 58, MBD2 inh 31, LEDGF integ inh 92 | UHRF1 ctr MBD2 inactive | MBD2 confirm inactive | IN multimer act 26 | TRFRET interf inactive | IN-LEDGF confirm 54
O=C(O)c1cc(N2C(=O)C=CC2=O)cc(N2C(=O)C=CC2=O)c1	UHRF1 binding 97, MBD2 inh 80, LEDGF integ inh 62 | UHRF1 ctr MBD2 77 | MBD2 confirm 39 | IN multimer act inactive | TRFRET interf inactive | IN-LEDGF confirm 53
